Test results taken from ChEMBL document CHEMBL5705899 (Biochem J, 2014).
Values belong to the compound of their own block, whether it stands above or below them. The source made the active and inactive calls. No cut-off for these calls is given here.

Columns and labels:
[1] = test system: U2OS; test: Inhibition of PI3K in human U2OS cells expressing FLAG-tagged SGK3 assessed as reduction in AKT phosphorylation T308 residues at 0.5 uM 1 hr by immunoblot analysis; assay type: cell-based
Method in brief: (§1)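 FLAG-SGK3 U2OS Flp-In cells (doxycycline-induced) treated for 1 h with class I PI3K inhibitor, 0.5 μM or a dose series as indicated. Lysed in phosphatase-inhibitor buffer, clarified at 16000 g for 10 min at 4°C, Bradford-normalized. Akt, PRAS40 and 4EBP1 phosphosites were read by immunoblot, and SGK3 sites on anti-FLAG immunoprecipitates, with ECL film detection.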

[2] = test system: U2OS; test: Inhibition of PI3K in human U2OS cells expressing FLAG-tagged SGK3 assessed as reduction in SGK3 activity at 0.5 uM using cross peptide as substrate incubated for 1 to 2 mins in presence of [gamma-32P]-ATP by radioactive assay; assay type: cell-based; conditions: time 1-2 min
[3] = test system: U2OS; test: Inhibition of PI3K in human U2OS cells expressing FLAG-tagged SGK3 assessed as reduction in SGK3 phosphorylation at S486 residues 0.5 uM after 1 hr by immunoblot analysis; assay type: cell-based; method in brief: as §1
[4] = test system: U2OS; test: Inhibition of PI3K in human U2OS cells expressing FLAG-tagged SGK3 assessed as reduction in 4EBP1 phosphorylation T37/T46 residues at 0.5 uM 1 hr by immunoblot analysis; assay type: cell-based; method in brief: as §1
[5] = molecular target: Phosphatidylinositol 3-kinase catalytic subunit type 3 (Homo sapiens) (UniProt Q8NEB9); test: Inhibition of Vps34 in human U2OS cells expressing C-terminal tagged-SGK3 assessed as reduction in SGK3 level in endosome at 0.5 uM incubated for 1 hr by Alexa Fluor 594 staining based fluorescence microscopic analysis; assay type: subcellular
Chain of Phosphatidylinositol 3-kinase catalytic subunit type 3 (Homo sapiens) (Q8NEB9 whole entry): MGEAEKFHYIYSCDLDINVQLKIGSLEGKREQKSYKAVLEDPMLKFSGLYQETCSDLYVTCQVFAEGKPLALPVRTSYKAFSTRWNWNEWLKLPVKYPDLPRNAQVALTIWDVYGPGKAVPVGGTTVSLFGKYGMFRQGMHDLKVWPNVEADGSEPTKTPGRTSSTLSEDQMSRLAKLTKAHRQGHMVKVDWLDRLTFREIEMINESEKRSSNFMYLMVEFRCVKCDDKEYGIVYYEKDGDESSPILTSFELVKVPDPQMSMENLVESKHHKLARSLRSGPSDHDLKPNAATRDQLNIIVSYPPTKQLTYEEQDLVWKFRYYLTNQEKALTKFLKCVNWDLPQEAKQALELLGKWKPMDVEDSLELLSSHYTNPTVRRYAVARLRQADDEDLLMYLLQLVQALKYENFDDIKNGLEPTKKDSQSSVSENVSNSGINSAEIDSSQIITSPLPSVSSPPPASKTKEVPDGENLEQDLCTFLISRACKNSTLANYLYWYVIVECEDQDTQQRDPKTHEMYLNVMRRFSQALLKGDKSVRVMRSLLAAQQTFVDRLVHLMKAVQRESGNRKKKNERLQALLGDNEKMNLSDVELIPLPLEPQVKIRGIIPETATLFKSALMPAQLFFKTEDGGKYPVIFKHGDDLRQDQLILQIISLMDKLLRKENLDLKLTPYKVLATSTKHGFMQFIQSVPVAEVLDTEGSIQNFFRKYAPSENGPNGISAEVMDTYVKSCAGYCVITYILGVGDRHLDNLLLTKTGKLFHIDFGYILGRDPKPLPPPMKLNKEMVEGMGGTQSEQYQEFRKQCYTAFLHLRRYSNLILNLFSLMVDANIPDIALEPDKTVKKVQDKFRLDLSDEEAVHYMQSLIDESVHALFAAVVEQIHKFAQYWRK

[6] = molecular target: Phosphatidylinositol 3-kinase catalytic subunit type 3 (Homo sapiens) (UniProt Q8NEB9); test: Inhibition of Vps34 in human U2OS cells expressing GFP-2xFYVEHrs assessed as reduction in PtdIns(3)P level in endosome at 0.5 uM incubated for 1 hr by Alexa Fluor 488 staining based fluorescence microscopic analysis relative to control
Method in brief: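 U2OS clone with low stable expression of lentiviral GFP–2×FYVEHrs; 1 h inhibitor exposure. Permeabilized by a freeze–thaw in liquid nitrogen, then fixed in 4% paraformaldehyde, stained with anti-GFP plus Alexa Fluor 488 secondary and DAPI. Ten random fields of 20–25 cells each; fluorescence per cell (field total/cell count) expressed relative to DMSO, mean±S.D.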

[7] = test system: U2OS; test: Inhibition of PI3K in human U2OS cells expressing FLAG-tagged SGK3 assessed as reduction in SGK3 phosphorylation at T320 residues 0.5 uM after 1 hr by immunoblot analysis; assay type: cell-based; method in brief: as §1
[8] = test system: U2OS; test: Inhibition of PI3K in human U2OS cells expressing FLAG-tagged SGK3 assessed as reduction in NDRG1 phosphorylation at T346 residues at 0.5 uM 1 hr by immunoblot analysis; assay type: cell-based
[9] = test system: U2OS; test: Inhibition of PI3K in human U2OS cells expressing FLAG-tagged SGK3 assessed as reduction in SGK3 phosphorylation at S486 residues 0.5 uM after 1 to 2 mins by immunoblot analysis; assay type: cell-based; conditions: time 1-2 min
[10] = test system: U2OS; test: Inhibition of PI3K in human U2OS cells expressing FLAG-tagged SGK3 assessed as reduction in PRAS40 phosphorylation T246 residues at 0.5 uM 1 hr by immunoblot analysis; assay type: cell-based; method in brief: as §1
[11] = test system: U2OS; test: Inhibition of PI3K in human U2OS cells expressing FLAG-tagged SGK3 assessed as reduction in SGK3 phosphorylation at T320 residues 0.5 uM after 1 to 2 mins by immunoblot analysis; assay type: cell-based; conditions: time 1-2 min
[12] = test system: U2OS; test: Inhibition of PI3K in human U2OS cells expressing FLAG-tagged SGK3 assessed as reduction in 4EBP1 phosphorylation S65 residues at 0.5 uM 1 hr by immunoblot analysis; assay type: cell-based; method in brief: as §1
[13] = test system: U2OS; test: Inhibition of PI3K in human U2OS cells expressing GFP-PHAkt1 assessed as reduction in IGF-stimulated PtdIns(3,4,5)P3/PtdIns(3,4)P2 level in endosome at 0.5 uM pre incubated for 1 hr followed by IGF stimulation and measured after 15 mins by Alexa Fluor 488 staining based fluorescence microscopic analysis; assay type: subcellular; conditions: time 1.25 hrs
[14] = test system: U2OS; test: Inhibition of PI3K in human U2OS cells expressing FLAG-tagged SGK3 assessed as reduction in AKT phosphorylation S473 residues at 0.5 uM 1 hr by immunoblot analysis; assay type: cell-based; method in brief: as §1
[15] = test system: U2OS; test: Inhibition of PI3K in human U2OS cells expressing FLAG-tagged SGK3 assessed as reduction in AKT phosphorylation T308 residues at 0.01 to 0.5 uM 1 hr by immunoblot analysis; assay type: cell-based; conditions: dose 0.01-0.5 µM; method in brief: as §1
[16] = test system: U2OS; test: Inhibition of PI3K in human U2OS cells expressing FLAG-tagged SGK3 assessed as reduction in PRAS40 phosphorylation T246 residues at 0.01 to 0.5 uM 1 hr by immunoblot analysis; assay type: cell-based; conditions: dose 0.01-0.5 µM; method in brief: as §1
[17] = test system: U2OS; test: Inhibition of PI3K in human U2OS cells expressing FLAG-tagged SGK3 assessed as reduction in 4EBP1 phosphorylation S65 residues at 0.01 to 0.5 uM 1 hr by immunoblot analysis; assay type: cell-based; conditions: dose 0.01-0.5 µM; method in brief: as §1
[18] = test system: U2OS; test: Inhibition of PI3K in human U2OS cells expressing FLAG-tagged SGK3 assessed as reduction in AKT phosphorylation S473 residues at 0.01 to 0.5 uM 1 hr by immunoblot analysis; assay type: cell-based; conditions: dose 0.01-0.5 µM; method in brief: as §1
[19] = test system: U2OS; test: Inhibition of PI3K in human U2OS cells expressing FLAG-tagged SGK3 assessed as reduction in 4EBP1 phosphorylation T37/T46 residues at 0.01 to 0.5 uM 1 hr by immunoblot analysis; assay type: cell-based; conditions: dose 0.01-0.5 µM; method in brief: as §1
[20] = molecular target: T1, 3-phosphoinositide-dependent protein kinase 1 (Homo sapiens) (UniProt O15530); test: Inhibition of PDK1 in human U2OS cells expressing FLAG-tagged SGK3 assessed as reduction in SGK3 phosphorylation at S486 residues at 1 uM after 1 hr by immunoblot analysis; assay type: cell-based
T1 sequence (whole entry): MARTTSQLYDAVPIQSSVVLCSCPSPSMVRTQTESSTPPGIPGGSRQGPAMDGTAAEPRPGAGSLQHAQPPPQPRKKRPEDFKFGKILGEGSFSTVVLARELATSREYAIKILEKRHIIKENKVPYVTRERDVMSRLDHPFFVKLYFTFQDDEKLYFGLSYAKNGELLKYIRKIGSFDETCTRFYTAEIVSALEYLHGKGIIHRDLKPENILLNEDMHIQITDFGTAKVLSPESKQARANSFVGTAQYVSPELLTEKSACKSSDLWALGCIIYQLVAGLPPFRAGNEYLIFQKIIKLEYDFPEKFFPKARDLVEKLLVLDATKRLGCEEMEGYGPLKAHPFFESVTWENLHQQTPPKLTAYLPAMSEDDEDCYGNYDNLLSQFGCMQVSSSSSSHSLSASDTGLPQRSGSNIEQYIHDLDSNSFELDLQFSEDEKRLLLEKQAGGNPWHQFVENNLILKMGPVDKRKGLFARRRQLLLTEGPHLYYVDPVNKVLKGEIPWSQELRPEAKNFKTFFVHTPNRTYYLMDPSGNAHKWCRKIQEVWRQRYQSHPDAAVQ
Method in brief: (§2)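 U2OS Flp-In cells with doxycycline-induced (0.01 mg/ml, 24 h) full-length SGK3 carrying a C-terminal FLAG tag; treated with 1 μM inhibitor for 1 h. Lysis, anti-FLAG immunoprecipitation, washes (high-salt lysis buffer, lysis buffer, 50 mM Tris pH 7.5/0.1 mM EGTA). IP kinase assay: 30 μM Crosstide, 0.1 mM [γ-32P]ATP, 10 mM Mg acetate, 30 min. Phosphosites then immunoblotted, ECL. Triplicate reactions.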

[21] = molecular target: T1, 3-phosphoinositide-dependent protein kinase 1 (Homo sapiens); test: Inhibition of PDK1 in human U2OS cells expressing FLAG-tagged SGK3 assessed as reduction in SGK3 activity at 1 uM using cross peptide as substrate incubated for 30 mins in presence of [gamma-32P]-ATP by radioactive assay; assay type: cell-based; method in brief: as §2
[22] = molecular target: T1, 3-phosphoinositide-dependent protein kinase 1 (Homo sapiens); test: Inhibition of PDK1 in human U2OS cells expressing FLAG-tagged SGK3 assessed as reduction in SGK3 phosphorylation at T320 residues at 1 uM after 1 hr by immunoblot analysis; assay type: cell-based; method in brief: as §2
[23] = molecular target: Serine/threonine-protein kinase mTOR (Homo sapiens) (UniProt P42345); test: Inhibition of mTOR in human U2OS cells expressing FLAG-tagged SGK3 assessed as reduction in 4EBP1 phosphorylation T37/T46 residues at 0.1 uM 1 hr by immunoblot analysis; assay type: cell-based
Method in brief: (§3)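 Doxycycline-induced FLAG-SGK3 U2OS Flp-In cells exposed to 0.1 μM mTOR inhibitor for 1 h. Clarified lysates immunoblotted for 4EBP1 phosphosites (Thr37/Thr46, Ser65), ECL film detection.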

[24] = molecular target: Serine/threonine-protein kinase mTOR (Homo sapiens) (UniProt P42345); test: Inhibition of mTOR in human U2OS cells expressing FLAG-tagged SGK3 assessed as reduction in 4EBP1 phosphorylation S65 residues at 0.1 uM 1 hr by immunoblot analysis; assay type: cell-based; method in brief: as §3

- inhibition [5]: inactive
- inhibition [6]: inactive
- inhibition [13]: Active
SMILES: CS(=O)(=O)N1CCN(Cc2cc3nc(-c4cccc5[nH]ncc45)nc(N4CCOCC4)c3s2)CC1
- inhibition [1]: Active
- inhibition [2]: Active
- inhibition [3]: Active
- inhibition [4]: inactive
- inhibition [7]: Active
- inhibition [8]: Active
- inhibition [9]: Active
- inhibition [10]: Active
- inhibition [11]: Active
- inhibition [12]: inactive
- inhibition [14]: Active

SMILES: Nc1cc(C(F)(F)F)c(-c2cc(N3CCOCC3)nc(N3CCOCC3)n2)cn1
- inhibition [15]: Active
- inhibition [16]: Active
- inhibition [17]: inactive
- inhibition [18]: Active
- inhibition [19]: inactive

- inhibition [20]: Active
- inhibition [21]: Active
- inhibition [22]: Active
SMILES: CNc1nc(-c2ccc3c(N)n[nH]c3c2)cc(N2C[C@@H](C(=O)NC3CCCCC3)CC[C@H]2C)n1

- inhibition [23]: Active
- inhibition [24]: Active
SMILES: COc1ccc(-c2ccc3c(N4CCOC[C@@H]4C)nc(N4CCOC[C@@H]4C)nc3n2)cc1CO
